This is a sample that favours compounds with a hit; in the whole collection about 1.8% have one here.
CHRM4 PAM: CHRM4 positive allosteric modulation. CHO-K1 hM4/Gqi5, Fluo-8 calcium fluorescence, ACh EC20; 0% = ACh EC20, 100% = maximal ACh. activation, % at 3 µM. 360,000 compounds, 0.4% hits. P08173;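 active = activation above its plate's cutoff, the mean activation of sample wells plus 3 SD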
Target sequence (P08173 whole entry, looked up): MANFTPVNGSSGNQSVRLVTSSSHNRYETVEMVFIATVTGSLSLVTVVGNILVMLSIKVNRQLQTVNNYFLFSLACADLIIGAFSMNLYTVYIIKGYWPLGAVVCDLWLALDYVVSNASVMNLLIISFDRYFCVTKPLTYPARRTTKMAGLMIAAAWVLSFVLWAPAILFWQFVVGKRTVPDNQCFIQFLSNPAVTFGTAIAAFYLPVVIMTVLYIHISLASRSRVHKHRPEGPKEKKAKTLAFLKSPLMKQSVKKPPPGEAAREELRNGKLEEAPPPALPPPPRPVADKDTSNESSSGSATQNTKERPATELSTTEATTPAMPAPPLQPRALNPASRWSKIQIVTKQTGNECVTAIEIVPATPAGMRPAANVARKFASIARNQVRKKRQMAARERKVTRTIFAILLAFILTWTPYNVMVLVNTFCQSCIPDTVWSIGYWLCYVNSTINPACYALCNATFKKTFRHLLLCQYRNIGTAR
CHRM5 PAM: CHRM5 positive allosteric modulation; activation, % at 3 µM; 360,000 compounds, 0.3% hits; P08912; AID 624038; CHO-K1 hM5, Fluo-8 calcium, ACh EC20 PAM; 0% = ACh EC20, 100% = ACh EC100;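 active = activation above the run cutoff, the mean activation of all test compounds plus 3 SD, cut at about 18% in these data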
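System: CHO-K1 cell line with stable human muscarinic M5 receptor expression | Also added: EC20 acetylcholine as agonist stimulus | Compound: One concentration, 3 µM final (nominal) | Timing: Fluo-8 loading 80 min at 37 °C plus 30 min room temperature | Measured by: Fluo-8 calcium dye fluorescence, kinetic read | Read-out basis: % activation, ACh-normalized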
CHRM4 antagonist: CHRM4 antagonism in calcium assay; CHO-hM4 cells, ACh EC80, Fluo-8 calcium fluorescence; inhibition, % at 3 µM; 360,000 compounds, 0.73% hits; AID 624125;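 active = inhibition above its plate's cutoff, the mean inhibition of sample wells plus 3 SD, cut at about 27% in these data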
M5 antag: CHRM5 antagonism in calcium assay. CHO-hM5 cells, Fluo-8 calcium fluorescence, ACh EC80. 360,000 compounds, 0.59% hits. P08912. inhibition, % at 3 µM. AID 624040;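 active = inhibition above a per-plate cutoff, the mean of that plate's test compounds plus 3 SD, cut at about 27% in these data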
CHRM4 agonist: agonists of human muscarinic M4 receptor (CHRM4). P08173. CHO-K1 hM4/Gqi5, Fluo-8 calcium fluorescence; vehicle 0%, full acetylcholine response 100%. activation, % at 3 µM. 360,000 compounds, 0.14% hits;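 active = activation above the run mean over all test wells plus 3 SD, cut at about 32% in these data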;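 also: peak over basal fluorescence ratio per well then scaled between controls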
M5 ag: agonists of human muscarinic M5 receptor (CHRM5). 360,000 compounds, 0.19% hits. activation, % at 3 µM. AID 624037. CHO-K1 hM5 cells, Fluo-8 calcium fluorescence; 0% DMSO wells, 100% maximal acetylcholine response;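 active = activation above the run's mean over test compounds plus 3 SD, cut at about 23% in these data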;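 also: signal is peak over basal fluorescence ratio across the kinetic read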
Hits are given with their value; - = inactive; + = active, no number.

SMILES | CHRM4 PAM | CHRM5 PAM | CHRM4 antagonist | M5 antag | CHRM4 agonist | M5 ag
CCOC(=O)C1CCCN(C(=S)Nc2ccc(S(=O)(=O)N3CCOCC3)cc2)C1 (stereo unspecified) | - | - | - | - | - | 42
COc1cc(C=O)ccc1OCCCOc1ccccc1[N+](=O)[O-] | - | - | - | - | - | -
COc1ccccc1C(=O)Oc1ccc2ccc(=O)oc2c1 | - | - | - | - | - | -
CCCn1nc(C(=O)OCC(=O)c2ccccc2)c2ccccc2c1=O | - | - | - | - | - | -
COc1ccc(NC2=NCC(Cc3ccc(Br)cc3)S2)cc1 (stereo unspecified) | - | - | 29.3 | - | - | -
O=S1(=O)CC(N2CCC(Cc3ccccc3)CC2)CN1CCc1ccccc1 (stereo unspecified) | - | - | - | - | - | -
C(=N\c1nc2ccccc2n1CCN1CCCCC1)/c1ccc2c(c1)OCO2 | - | 23 | - | - | - | -
COc1cccc(OC)c1OCCCCCCN1CCN(C)CC1 | - | - | - | - | - | -
CN1/C(=C/C(=O)CSc2ccccc2C(=O)O)C(C)(C)c2ccccc21 | - | - | - | - | - | -
CC1CCCCC1NC(=O)COC(=O)c1ccc2c(c1)NC(=O)CS2 (stereo unspecified) | - | - | - | - | - | -
CCOc1ccc(N2C(=O)Nc3ccc(Br)cc3C2(O)C(=O)NCCN(C)C)cc1 (stereo unspecified) | - | - | - | - | - | -
CC(CNC(=O)c1cc(COc2ccc3ncccc3c2)on1)c1ccccc1 (stereo unspecified) | - | - | - | 30 | - | -
N#Cc1ccc(C(=O)Nc2nnc(-c3cccs3)o2)cc1 | - | - | - | - | - | -
COc1cc2c(-c3ccccc3)c(C)oc2cc1/C=N/NC(N)=S | - | - | - | - | - | -
NC(=O)CC[C@H](NC(=O)c1ccc(F)cc1)C(=O)OCC(=O)Nc1ccc(N2CCOCC2)cc1 | 24.2 | - | - | - | - | -
Cc1ccc(S(=O)(=O)N2[C@H](CC(=O)OCc3ccccc3)OC[C@@H]2C)cc1 | - | - | - | - | - | -
CCOC(=O)C1CCCN(C(=S)Nc2cc(C)cc(C)c2)C1 (stereo unspecified) | - | - | - | - | - | 28
Cc1ccc(CSc2nc(N)cc(=O)[nH]2)cc1 | - | - | - | - | - | -
Cc1ccc(S(=O)(=O)Nc2ccccc2-c2nc3ccccc3[nH]c2=O)cc1 | - | - | - | - | - | -
CCC(C)[C@H](NC(=O)N1CCCCCC1)C(=O)OC (stereo partly specified) | - | - | - | - | - | -
COc1cc(OC)c(NC(=O)c2c(-c3ccccc3)noc2C)cc1Cl | - | 18.4 | - | - | - | -
O=C(NCc1ccc(F)cc1)C1CC(=O)N(CCc2ccccc2)C1 (stereo unspecified) | - | 19 | - | - | - | -
COc1ccccc1NC(=O)COC(=O)C1=NN(c2ccccc2)C(=O)CC1 | - | 19 | - | - | - | -
Cc1cc(-n2cccn2)ccc1CN1CCN(CC(C)C)C(CCO)C1 (stereo unspecified) | - | - | 55 | - | - | -
CCN(CC)C(=O)c1ccc(Cc2cn(C)c3ccccc23)nc1 | - | - | - | - | - | -
SMILES | CHRM4 PAM | CHRM5 PAM | CHRM4 antagonist | M5 antag | CHRM4 agonist | M5 ag
CN1CCC(Oc2ccc(Sc3ccccc3)cc2)CC1 | - | - | 34.0 | - | - | -
CC[N+](C)(C)CC/C=C1/c2ccccc2Sc2ccc(Cl)cc21 | - | - | 96.4 | 99.3 | - | -
CC(OC(=O)Cc1n[nH]c(=O)c2ccccc12)C(=O)Nc1cc(Cl)cc(Cl)c1 (stereo unspecified) | - | - | - | - | - | -
C/C(=N\Nc1ccc(C(F)(F)F)cn1)c1ccncc1 | 20.9 | - | - | - | - | -
COc1ccc(NS(=O)(=O)c2ccc3c(c2)OCCO3)cc1OC | - | - | - | 29 | - | -
CCOC(=O)/C=c1\s/c(=C(\C#N)C(=O)NC)n(-c2ccccc2)c1=O | - | 23 | - | - | - | -
COc1ccccc1C(=O)Oc1ccc(C(C)(C)C)cc1 | - | 26 | - | - | - | -
CN(CCOc1ccccc1)C(=O)c1cc(S(=O)(=O)N2CCCCC2)ccc1Cl | - | - | - | - | - | -
CCOC(=O)Nc1nc2ccccc2s1 | - | - | - | - | - | -
COc1ccc(-c2csc(N(CCCN3CCOCC3)C(=O)c3ccco3)n2)cc1 | - | - | 36 | - | - | -
O=C(/C=C/c1ccco1)N1CCC(Cc2ccccc2)CC1 | - | - | - | - | - | -
Cc1cc(O)c(-c2cc(O)c(C)cc2O)cc1O | - | - | 28 | - | - | -
c1ccc(-c2nc3ccccn3c2NCc2ccc3c(c2)OCO3)cc1 | - | - | - | - | - | -
CC(=O)Nc1ccc(NC(=S)NC(=O)C2CC2)cc1 | 24.6 | - | - | - | - | -
Cc1cc(N/N=C/c2ccccc2O)nc(-c2ccccc2O)n1 | - | - | - | - | - | -
O=C(CN(C(=O)c1csnn1)c1ccc2c(c1)OCCO2)NCc1ccc(F)cc1 | - | - | - | - | - | -
COc1ccc(-n2c(-c3ccc(Br)cc3)c[n+]3c2CCc2ccccc2-3)cc1 | - | - | - | - | - | -
O=C1/C(=C\c2cc([N+](=O)[O-])ccc2O)SC(=S)N1Cc1ccc(Cl)cc1 | - | - | 30.0 | 28.5 | - | -
Fc1ccccc1-c1nc(NCC2CC2)nc2ccsc12 | - | - | - | - | - | -
CC(CNC(=O)CCCn1ncn2c(cc3occc32)c1=O)c1ccccc1 (stereo unspecified) | 16 | - | - | - | - | -

Screening data as filed in PubChem.
